The values that follow come from ChEMBL document CHEMBL3397001, “Metabolic glycoengineering sensitizes drug-resistant pancreatic cancer cells to tyrosine kinase inhibitors erlotinib and gefitinib” (2015).

The target in test [1] is Epidermal growth factor receptor (Homo sapiens) (UniProt P00533). Nature of the test: Inhibition of EGFR-mediated STAT3 phosphorylation in human SW1990 cells at 25 to 100 uM by Western blotting method. It is filed as cell-based. The gist of the method:
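Cells treated at several analog concentrations; lysates immunoblotted for phospho-STAT3, with band intensity quantified by densitometry. At least 3 biological replicates; mean + SEM; p < 0.05.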
For orientation: A western blot detects proteins with antibodies after separation by electrophoresis.

Test [2] has as its system SW1990. Nature of the test: Potentiation of gefitinib-induced antiproliferative effect against human SW1990 cells pre-treated with 25 uM compound for 48 hrs […] for additional after 72 hrs by cell counting method. It is filed as functional, cell-based. In a few lines: (§1)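 Cells given sugar analog (0, 25 or 50 μM; 12.5 or 25 μM for the azido analog) plus a concentration range of erlotinib or gefitinib, and growth inhibition measured. Synergy expressed as Combination Index, CI = D1/(Dx)1 + D2/(Dx)2, plotted against percent inhibition. At least 3 biological replicates; mean ± SEM.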

The subject of test [3] is SW1990. Nature of the test: Potentiation of erlotinib-induced antiproliferative effect against human SW1990 cells pre-treated with 25 uM compound for 48 hrs followed by erlotinib exposure for additional after 72 hrs by cell counting method. It is filed as functional, cell-based. In a few lines: as §1
In test [4] the test system is SW1990. In words: Inhibition of cell proliferation of human SW1990 cells at 25 and 50 uM after 48 hrs by cell counting method. It is filed as functional, cell-based.
The target of test [5] is Epidermal growth factor receptor (Homo sapiens) (UniProt P00533). Nature of the test: Increase in sialylation of EGFR in human SW1990 cells after 48 hrs by mass spectrometry based glycosite and glycan analysis method. In kind it is cell-based. The gist of the method: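 EGFR sialylation in treated cells assessed by mass spectrometry-based glycosite and glycan analysis.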
Chain of Epidermal growth factor receptor (Homo sapiens) (P00533 whole entry): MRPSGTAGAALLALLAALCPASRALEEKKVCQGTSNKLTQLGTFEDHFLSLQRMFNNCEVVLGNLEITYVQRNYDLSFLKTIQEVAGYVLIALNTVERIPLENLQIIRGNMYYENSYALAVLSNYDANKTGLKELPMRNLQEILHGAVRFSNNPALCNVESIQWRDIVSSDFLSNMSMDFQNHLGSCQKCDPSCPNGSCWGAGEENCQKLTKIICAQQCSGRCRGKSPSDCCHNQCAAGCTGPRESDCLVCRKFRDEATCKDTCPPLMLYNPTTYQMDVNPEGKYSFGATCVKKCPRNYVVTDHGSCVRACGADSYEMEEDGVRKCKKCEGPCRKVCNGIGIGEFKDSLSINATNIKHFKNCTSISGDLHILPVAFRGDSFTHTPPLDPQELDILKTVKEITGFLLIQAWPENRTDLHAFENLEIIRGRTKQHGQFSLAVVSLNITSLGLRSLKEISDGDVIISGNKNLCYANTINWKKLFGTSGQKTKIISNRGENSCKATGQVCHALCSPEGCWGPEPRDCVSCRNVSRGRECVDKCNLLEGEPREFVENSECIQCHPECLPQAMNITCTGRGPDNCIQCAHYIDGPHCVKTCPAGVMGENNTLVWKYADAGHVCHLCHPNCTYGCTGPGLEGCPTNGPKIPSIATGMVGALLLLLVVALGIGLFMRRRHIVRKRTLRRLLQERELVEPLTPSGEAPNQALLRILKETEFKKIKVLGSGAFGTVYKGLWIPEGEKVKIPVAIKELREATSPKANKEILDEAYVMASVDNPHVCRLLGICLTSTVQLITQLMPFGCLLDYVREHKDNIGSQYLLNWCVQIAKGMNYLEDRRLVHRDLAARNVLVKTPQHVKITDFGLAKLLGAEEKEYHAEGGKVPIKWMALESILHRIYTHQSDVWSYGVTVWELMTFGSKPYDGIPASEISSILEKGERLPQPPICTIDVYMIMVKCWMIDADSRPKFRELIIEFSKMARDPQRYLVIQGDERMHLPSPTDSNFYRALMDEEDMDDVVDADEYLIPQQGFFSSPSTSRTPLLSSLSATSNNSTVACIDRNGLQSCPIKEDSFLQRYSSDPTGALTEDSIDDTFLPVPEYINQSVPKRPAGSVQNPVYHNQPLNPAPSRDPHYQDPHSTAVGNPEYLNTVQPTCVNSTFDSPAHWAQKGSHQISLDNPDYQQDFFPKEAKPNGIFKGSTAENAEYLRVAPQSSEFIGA

In test [6] the test system is SW1990. In words: Potentiation of erlotinib-induced antiproliferative effect against human SW1990 cells assessed as combination index pre-treated with 50 uM compound for 48 hrs followed by erlotinib exposure for additional after 72 hrs by cell counting method. It is filed as functional. The gist of the method:
as §1

In test [7] the test system is SW1990. Nature of the test: Inhibition of cell proliferation of human SW1990 cells at 100 to 300 uM after 48 hrs by cell counting method. In kind it is functional, cell-based.
The test system of test [8] is SW1990. Nature of the test: Potentiation of gefitinib-induced antiproliferative effect against human SW1990 cells assessed as combination index pre-treated with 50 uM compound for 48 hrs […] for additional after 72 hrs by cell counting method. It is filed as functional. In a few lines:
as §1

In test [9] the target is Epidermal growth factor receptor (Homo sapiens) (UniProt P00533). Nature of the test: Inhibition of EGFR phosphorylation in human SW1990 cells at 25 to 100 uM by Western blotting method. In kind it is cell-based. The gist of the method:
(§2)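 Cells exposed to increasing analog levels; lysates immunoblotted for phospho-EGFR and total EGFR. Significance threshold p < 0.05.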

Test [10] deals with SW1990. Nature of the test: Effect on total EGFR levels in human SW1990 cells at 25 to 100 uM by Western blotting method. In kind it is functional, cell-based. The gist of the method:
as §2

The target in test [11] is Epidermal growth factor receptor (Homo sapiens) (UniProt P00533). In words: Inhibition of EGFR phosphorylation in human SW1990 cells at 50 and 100 uM by immunofluorescence assay. In kind it is cell-based. The gist of the method: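 Treated cells stimulated with EGF for 2.0 min, fixed, stained with anti-p-EGFR plus FITC-labeled anti-rabbit secondary and DAPI, then imaged by immunofluorescence microscopy.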

The subject of test [12] is SW1990. Nature of the test: Potentiation of erlotinib-induced antiproliferative effect against human SW1990 cells pre-treated with 50 uM compound for 48 hrs followed by erlotinib exposure for additional after 72 hrs by cell counting method. In kind it is functional, cell-based. In a few lines: as §1
The target of test [13] is Epidermal growth factor receptor (Homo sapiens) (UniProt P00533). In words: Inhibition of Alexa fluor 488-labeled EGFbinding to EGFR in human SW1990 cells assessed as reduction in available surface bound EGFR at 100 uM after 1 hr by flow cytometry. In kind it is cell-based. In a few lines:
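Intact cells incubated with Alexa Fluor 488-labeled EGF for one hour at room temperature, then surface-bound label read by flow cytometry (saturation binding). At least 3 biological replicates; mean ± SEM.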

In test [14] the test system is SW1990. In words: Potentiation of gefitinib-induced antiproliferative effect against human SW1990 cells pre-treated with 50 uM compound for 48 hrs […] for additional after 72 hrs by cell counting method. In kind it is functional, cell-based. In a few lines:
as §1

For test [15], the system named is SW1990. Nature of the test: Inhibition of cell proliferation of human SW1990 cells at <25 uM after 72 hrs by cell counting method.
Test [16] relates to SW1990. Nature of the test: Potentiation of erlotinib-induced antiproliferative effect against human SW1990 cells assessed as combination index pre-treated with 12.5 and 25 uM compound for 48 hrs followed by erlotinib exposure for additional after 72 hrs by cell counting method. In kind it is functional. In a few lines: as §1

The structures appear in SMILES notation. Active and inactive are the calls of the source.

On to `CCCC(=O)OC1O[C@H](CO)[C@@H](OC(=O)CCC)[C@H](OC(=O)CCC)[C@@H]1NC(C)=O` (stereo partly specified), for which the inhibition entry in test [1] is “Dose-dependent effect”. Also, the outcome in test [2], in test [3], in [12] and in test [14] was Active. Besides, the inhibition result in test [4] was “inactive”. This molecule also displayed a fold change (FC) in [5] of 2. Besides, the CI in [6] and in test [8] was 0.23 throughout. In addition, the inhibition result in test [7], in test [9], in [11] and in test [13] was “Active” each time. Moreover, the outcome in test [10] was inactive.
Turning to `CCCC(=O)OC1O[C@H](CO)[C@@H](OC(=O)CCC)[C@H](OC(=O)CCC)[C@@H]1NC(=O)CN=[N+]=[N-]` (stereo partly specified), the inhibition entry in test [15] is “Active”. Further, the CI in test [16] is given as 0.34.
